Compound activity as filed in PubChem BioAssay.
APJ antagonist = antagonists of human apelin receptor APJ, primary screen, CHO-K1 cells, beta-arrestin complementation, luminescence. inhibition, % at 20 µM. 0.32% of 330,000 active;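 active = inhibition above about 40% at 20 µM, limit read from the data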;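 also: cells challenged with 10 nM apelin-13 agonist together with compound; plate controls were apelin-13 plus DMSO wells for no effect and DMSO wells lacking apelin-13 for full effect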
EBI2 antag = EBI2 receptor antagonists, beta-arrestin recruitment, primary screen, cell-based, luminescence, 7a,25-OHC stimulation, uHTS; G-protein coupled receptor 183 (Homo sapiens), P32249; 7a,25-OHC stimulated; inhibition, % at 5 µM; 0.81% of 360,000 active; AID 651636, 2012; in the data active = inhibition above about 38%;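 also: enzyme fragment complementation signal reports receptor beta-arrestin coupling in cells; 0% = agonist plus DMSO wells and 100% = wells without agonist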
CXCR6 inh = CXCR6 receptor inhibitors, primary screen, cell-based, beta-arrestin, luminescence, CHO-K1 PathHunter, 1536-well; C-X-C chemokine receptor type 6 (Homo sapiens), O00574; inhibition, % at 20 µM; 0.36% of 360,000 active; AID 602244, 2012; in the data active = inhibition above about 34%, passing the limit was not always enough;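 also: antagonist mode with CXCL16 agonist at 10 nM final; 0% = 10 nM CXCL16 with DMSO and 100% = unstimulated wells without agonist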
Target sequence (O00574 whole entry, looked up): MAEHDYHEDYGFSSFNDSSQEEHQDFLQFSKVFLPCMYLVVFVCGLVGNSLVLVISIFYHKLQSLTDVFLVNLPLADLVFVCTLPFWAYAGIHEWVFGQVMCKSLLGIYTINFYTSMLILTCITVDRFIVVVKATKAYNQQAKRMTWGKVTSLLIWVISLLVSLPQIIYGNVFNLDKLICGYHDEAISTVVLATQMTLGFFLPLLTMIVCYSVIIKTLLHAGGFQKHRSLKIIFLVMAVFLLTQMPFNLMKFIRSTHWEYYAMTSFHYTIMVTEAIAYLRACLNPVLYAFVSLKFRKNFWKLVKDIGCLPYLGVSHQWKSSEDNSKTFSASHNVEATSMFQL
APJ ag = agonists of human apelin receptor APJ, primary screen, CHO-K1 cells, PathHunter beta-arrestin, luminescence | 0.11% of 330,000 active | activation, % at 20 µM | 0% DMSO wells, 100% apelin | P35414;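 active = activation more than six SD over the plate average, tested at 20 µM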;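 also: 0% = DMSO alone and 100% = apelin-13 at 10 nM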
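Test system – PathHunter CHO-K1 APJ (AGTRL-1) beta-arrestin reporter cells · Input – 1000 cells/well · Compound – single test compound dose, 20 µM final, 1% DMSO · Times – compound stimulation 90 min at 25 °C, detection 60 min · Technique – beta-gal luminescence · Read-out basis – APJ–arrestin association signal · Control set – negative DMSO alone, positive Apelin-13 at 10 nM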
CCR6 antag = CCR6 receptor antagonists, primary screen, cell-based, CHO-K1, luminescence, beta-arrestin, uHTS; 0.49% of 340,000 active; C-C chemokine receptor type 6 (Homo sapiens), P51684; AID 493098, 2011; inhibition, % at 20 µM; CHO-K1 CCR6 PathHunter beta-arrestin, CCL20-stimulated;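 active = compounds whose inhibition of the agonist-driven luminescence signal at 20 µM reaches about 50%, limit read from the data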;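 also: cells stimulated with CCL20 at 14 nM final; plate controls were DMSO with CCL20 for no effect and DMSO without agonist for full effect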
EBI2 antag conf = EBI2 antagonist hit retest, beta-arrestin, confirmation, cell-based, single concentration, luminescence, 7a,25-OHC stimulation | shares compounds with EBI2 antag | inhibition, % at 5 µM | 7a,25-OHC antagonism | 29% of 2,400 active;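 active = inhibition of at least 50%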
EBI2 ag = EBI2 agonist activity of antagonist hits, confirmation, counter-screen for EBI2 antagonist project, cell-based, single concentration, agonist mode, luminescence | shares compounds with EBI2 antag | EBI2-expressing cells, 60 min; 0% vehicle, 100% 7α,25-dihydroxycholesterol control | activation, % at 5 µM | 2,400 tested, under 10 active | AID 652000, 2013;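 active = activation of at least 50%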
bGal cs = E. coli beta-galactosidase enzyme inhibition, confirmation, counter-screen for EBI2 antagonist project, biochemical, luminescence, single concentration | purified beta-galactosidase, luminescent Galacton Star, 15 min | inhibition, % at 5 µM | 1% of 2,400 active | shares compounds with EBI2 antag | AID 652176, 2013;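 active = replicate-average signal at least 3 plate SD below neutral wells, shown as high inhibition, flagging enzyme-inhibiting false positives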;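 also: 0% = DMSO wells with enzyme and 100% = wells lacking enzyme; higher means stronger loss of beta-gal luminescence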
An asterisk follows results filed as active; · = not tested or not shown. Compounds with a hit are over-represented: about 1.5% of the library has one in this group of screens.

SMILES	APJ antagonist	EBI2 antag	CXCR6 inh	APJ ag	CCR6 antag	EBI2 antag conf	EBI2 ag	bGal cs
C[C@@H]1CC2=C(C(=O)OC(C)(C)O2)[C@H](c2ccc(Cl)cc2)O1	·	-1	1	·	·	·	·	·
O=C(NC1CCSC1=O)c1ccc(Oc2ccc(F)cc2)nc1 (configuration not stated)	3	16	3	0	2	·	·	·
C/C(=N\NC(=O)c1ccc(CSc2nc(C)cc(C)n2)cc1)c1ccco1	-2	-3	-3	-1	-15	·	·	·
O=C(COC(=O)c1cc([N+](=O)[O-])ccc1N1CCOCC1)Nc1ccccc1OC(F)F	-59	2	-1	9	15	·	·	·
O=C(/C=C/c1ccco1)N1CCCC(c2ccccc2)C1 (configuration not stated)	19	6	7	-5	17	·	·	·
Nn1cnc2c(ncn2C2OC(CO)C(O)C2O)c1=O (configuration not stated)	·	4	-6	·	·	·	·	·
Cc1ccc(C)c(NC(=O)Nn2cnnc2)c1	15	0	3	2	-8	·	·	·
CCOc1ccc2oc(C(=O)Nc3cc(C)ccn3)c(C)c2c1	6	43*	-1	-2	18	10	-1	-10
O=C(/C=C/c1ccccc1)N1CCN(CCN2C(=O)c3cccc4cccc(c34)C2=O)CC1	-1	92*	10	-2	19	84*	-1	5
COC(=O)C1CCN(c2nc3ccccc3nc2C(C#N)C(=O)NCCc2ccccc2)CC1 (configuration not stated)	18	67*	10	-5	26	14	-2	-11
Cc1cccc(NC(=O)CN2C(=O)CCS(=O)(=O)c3ccccc32)c1C	9	4	-7	1	0	·	·	·
COc1ccc(S(=O)(=O)N2CCNC(=O)CC2)cc1	-6	11	0	2	12	·	·	·
O=S(Cc1ccc(Cl)cc1)CC(O)COc1ccc(Cl)cc1 (configuration not stated)	-17	76*	-6	-1	-13	60*	-1	-15
c1coc(-c2nnc(-c3ccco3)nn2)c1	-8	1	0	-2	16	·	·	·
Cc1ccccc1C(=O)N1CCC(C(=O)NCCc2ccc(S(N)(=O)=O)cc2)CC1	19	-6	-2	-2	-8	·	·	·
Clc1ccc(CN2C3=NCCCN3c3ccccc32)c(Cl)c1	19	8	3	-6	10	·	·	·
CC(C)Sc1ccc(C(=O)Nc2ccc(F)cc2F)cn1	-8	45*	8	-1	13	20	0	12
CCC1(c2ccccc2)NC(=O)N(CC(=O)Nc2cc(S(=O)(=O)N3CCCCCC3)ccc2OC)C1=O (configuration not stated)	-3	-18	2	7	-12	·	·	·
CN(C)S(=O)(=O)N1CCN(CC(O)COc2ccc3cc(Br)ccc3c2)CC1 (configuration not stated)	1	85*	-14	2	-7	67*	1	9
Cc1cccc(C)c1-n1nnnc1C(C1CC1)N1CCN(C/C=C/c2ccccc2)CC1 (configuration not stated)	·	44*	11	·	·	18	-1	0
CC(C)(C)c1ccc(/C=C/C(=O)N2CCN(c3ncccn3)CC2)cc1	-2	65*	2	-3	-22	61*	-1	-18
COc1ccc(C(CNS(=O)(=O)c2ccc(NC(C)=O)c(OC)c2)N2CCCCC2)cc1 (configuration not stated)	-5	3	-2	-2	2	·	·	·
Cc1onc(-c2c(Cl)cccc2Cl)c1C(O)c1ccccc1 (configuration not stated)	14	4	1	-1	18	·	·	·
CCOc1cc(/C=N/NC(=O)c2nnn(-c3nonc3N)c2C)ccc1OCc1ccc(C)cc1	·	54*	13	·	·	51*	-1	10
CC[n+]1c(C)sc2c(C)cc(C)cc21	12	1	-2	-1	9	·	·	·
SMILES	APJ antagonist	EBI2 antag	CXCR6 inh	APJ ag	CCR6 antag	EBI2 antag conf	EBI2 ag	bGal cs
COc1ccc(CNC(=O)c2cc(=O)c3cc(C)c(C)cc3o2)cc1	-5	56*	-5	-5	2	38	1	5
Brc1ccc(OCc2nnnn2-c2ccccc2)cc1	2	80*	-9	0	-1	64*	0	-13
O=C(/C=C/c1ccc(Br)cc1)N1CCN(c2cccc(C(F)(F)F)c2)CC1	·	94*	3	·	19	81*	-1	-12
O=C(NNc1c2ccccc2nc2ccccc12)c1ccccc1O	27	26	26	-5	43	·	·	·
O=C(Cn1c(CO)nc2ccccc21)Nc1ccc2c(c1)OCCCO2	-2	-2	-4	-4	-9	·	·	·
N#Cc1ccc(/C=C\c2nccc3c2[nH]c2ccccc23)cc1	-11	48*	-9	2	-13	25	2	3
Cc1cccc(C)c1NC(=O)C1c2ccccc2OCC(=O)N1CCc1c[nH]c2ccccc12 (configuration not stated)	·	3	4	·	·	·	·	·
CCOC(=O)c1c(NC(=O)C2C3C=CC(C3)C2C(=O)O)sc2c1CCC(C)C2 (configuration not stated)	6	0	-10	2	-9	·	·	·
CCOc1ccc(NC(=S)N(CCc2c(C)[nH]c3ccc(C)cc23)Cc2ccco2)cc1	8	40*	7	-4	7	29	0	3
C[C@]12c3[nH]c4cc(-c5ccco5)ccc4c3CCN1C(=O)[C@@H](CC(=O)NCC13CC4CC(CC(C4)C1)C3)C[C@@H]2C(=O)N1CCCCC1	·	44*	4	·	14	13	-1	-4
COc1ccc(OCC(=O)N2CCN(c3nnc(-c4ccc(C)cc4)c4ccccc34)CC2)cc1	24	96*	-3	2	17	83*	-2	-12
